In ChEMBL document CHEMBL1153845, “New derivatives of 3,5-substituted-1,4,2-dioxazoles: synthesis and activity against Entamoeba histolytica” (Eur J Med Chem, 2009):

Key:
[1] = Safety index, ratio of IC50 for HEK cells to IC50 for Entamoeba histolytica HM-1:IMSS; format: toxicity, cell-based, HEK293; conditions: human, HEK cells (versus Entamoeba histolytica HM-1:IMSS); read-out: Ratio IC50
[2] = tested on: Entamoeba histolytica; assay: Antiamnesic activity against Entamoeba histolytica HM-1:IMSS after 72 hrs by trypan blue exclusion assay; format: functional, organism-based
Procedure, shortened: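 Microdilution in TYIS-33 medium, trophozoites counted by haemocytometer with trypan blue viability check, 1.7 × 10⁴ organisms/well. Plates gassed with N₂ 10 min, 37 °C for 72 h. Washed with 0.9% NaCl, methanol-fixed, eosin-stained, dye released with 0.1 N NaOH, OD 490 nm. % inhibition vs log dose, IC50 by linear regression. Metronidazole standard. Three independent experiments.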

[3] = Cytotoxicity against HEK cells after 44 hrs by MTT assay; format: cell-based; conditions: Homo sapiens, HEK293, 44 h
Procedure, shortened: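 Transformed human kidney epithelial (Graham) cells kept at 37 °C in 5% CO₂. Trypsinized cells at 0.5 million cells/ml plated with compounds for 44 h, then 2 mM MTT for a further 4 h. Formazan dissolved in DMSO, absorbance 540 nm with 690 nm reference, % viability vs controls. Three independent experiments.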

[4] = in the assay text read “Antiamoebic” for “Antiamnesic”

SMILES	selectivity ratio [1]	IC50 [2] [nM]	IC50 [3] [nM]	IC50 [2, 4] [nM]
CC1(c2ccccn2)ON=C(c2ccccc2Cl)O1 (stereo unspecified)	> 61.7	1620	> 100000	
CCc1ccc(C2ON=C(c3ccccc3Cl)O2)cc1 (stereo unspecified)	> 55.5	> 1800	> 100000	
CCc1ccc(C2ON=C(c3ccc(Cl)cc3)O2)cc1 (stereo unspecified)	> 55.5	> 1800	> 100000	
CC1(c2cccc(Br)c2)ON=C(c2cccc(Cl)c2)O1 (stereo unspecified)	> 55.5	> 1800	> 100000	
CCC1(c2cccc(Cl)c2)ON=C(c2ccc(Cl)cc2)O1 (stereo unspecified)	> 55.5	> 1800	> 100000	
Clc1ccc(C2=NOC(c3ccccc3Cl)O2)cc1 (stereo unspecified)	> 208	480	> 100000	
Clc1ccc(C2=NOC(c3cccc(Cl)c3)O2)cc1 (stereo unspecified)	> 116		> 100000	860
CC1(c2ccc(Cl)cc2)ON=C(c2ccc(Cl)cc2)O1 (stereo unspecified)	> 55.5	> 1800	> 100000	
CC1(c2cccc(Br)c2)ON=C(c2ccc(Cl)cc2)O1 (stereo unspecified)	> 55.5	> 1800	> 100000	
Clc1ccc(C2=NOC(c3ccc(Cl)c(Cl)c3)O2)cc1 (stereo unspecified)	> 88.5		> 100000	1130
Clc1ccc(C2=NOC(c3ccc(Cl)cc3)O2)cc1 (stereo unspecified)	> 189		> 100000	530
Cc1ccc(C2ON=C(c3ccc(Cl)cc3)O2)cc1 (stereo unspecified)	> 55.5	> 1800	> 100000	
Clc1ccc(C2ON=C(c3ccccc3Cl)O2)cc1 (stereo unspecified)	> 196	510	> 100000	
Cc1ccc(C2ON=C(c3ccccc3Cl)O2)cc1 (stereo unspecified)	> 55.5	> 1800	> 100000	
CC1(c2ccc(Cl)cc2)ON=C(c2cccc(Cl)c2)O1 (stereo unspecified)	> 55.5		> 100000	> 1800
CCC1(c2cccc(Cl)c2)ON=C(c2cccc(Cl)c2)O1 (stereo unspecified)	> 55.5	> 1800	> 100000	
Clc1cccc(C2=NOC(c3ccccc3Cl)O2)c1 (stereo unspecified)	> 161		> 100000	620

SMILES	selectivity ratio [1]	IC50 [2] [nM]	IC50 [3] [nM]	IC50 [2, 4] [nM]
CCC1(c2cccc(Cl)c2)ON=C(c2ccccc2Cl)O1 (stereo unspecified)	> 55.5	> 1800	> 100000	
CC1(c2cccc(Br)c2)ON=C(c2ccccc2Cl)O1 (stereo unspecified)	> 55.5	> 1800	> 100000	
Clc1ccccc1C1=NOC(c2ccccc2Cl)O1 (stereo unspecified)	> 244	410	> 100000	
Clc1cccc(C2=NOC(c3ccc(Cl)c(Cl)c3)O2)c1 (stereo unspecified)	> 82.6	1210	> 100000	
Clc1cccc(C2=NOC(c3cccc(Cl)c3)O2)c1 (stereo unspecified)	> 110		> 100000	910
Clc1ccc(C2ON=C(c3ccccc3Cl)O2)cc1Cl (stereo unspecified)	> 124	810	> 100000	
Clc1ccc(C2ON=C(c3cccc(Cl)c3)O2)cc1 (stereo unspecified)	> 141		> 100000	710
CCc1ccc(C2ON=C(c3cccc(Cl)c3)O2)cc1 (stereo unspecified)	> 55.5		> 100000	> 1800
CCC1(c2cccc(Br)c2)ON=C(c2ccc(Cl)cc2)O1 (stereo unspecified)	> 55.5	> 1800	> 100000	
CC1(c2ccc(Cl)cc2)ON=C(c2ccccc2Cl)O1 (stereo unspecified)	> 55.5	> 1800	> 100000	
CC1(c2ccccn2)ON=C(c2cccc(Cl)c2)O1 (stereo unspecified)	> 57.8	1730	> 100000	
CC1(c2ccccn2)ON=C(c2ccc(Cl)cc2)O1 (stereo unspecified)	> 63.3	1580	> 100000	
Cc1ccc(C2ON=C(c3cccc(Cl)c3)O2)cc1 (stereo unspecified)	> 55.5		> 100000	> 1800
CCC1(c2cccc(Br)c2)ON=C(c2cccc(Cl)c2)O1 (stereo unspecified)	> 55.5	> 1800	> 100000	
CCC1(c2cccc(Br)c2)ON=C(c2ccccc2Cl)O1 (stereo unspecified)	> 55.5	> 1800	> 100000	
Clc1cccc(C2ON=C(c3ccccc3Cl)O2)c1 (stereo unspecified)	> 139	720	> 100000	
Cc1ncc([N+](=O)[O-])n1CCO [METRONIDAZOLE]	> 55.5		> 100000	
